Results taken from ChEMBL document CHEMBL4834403, “Design and Synthesis of Novel Epigenetic Inhibitors Targeting Histone Deacetylases, DNA Methyltransferase 1, and Lysine Methyltransferase G9a with In Vivo Efficacy in Multiple Myeloma” (J Med Chem, 2021).

Legend:
THLE-2 = assay: Cytotoxicity against human THLE-2 cells assessed as decrease in cell viability measured after 72 hrs by Vialight-plus cell proliferation assay; format: cell-based; details: thle-2, 72 h
Method in brief: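 Human THLE-2 cells exposed to compound for 72 h. Cytotoxicity reported as LC50 and pLC50, averaged from at least two independent experiments on different days.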

MM1.S = assay: Antiproliferative activity against human MM1.S cells assessed as inhibition of cell proliferation measured up to 72 hrs by CellTiter96 Aqueous one reagent based assay; format: functional
[1] = Permeability of the compound in PBS/EtOH buffer (70:30) incubated for 18 hrs by UV plate reader based PAMPA assay; format: ADME; details: read-out: permeability
Histone deacetylase 1 = Histone deacetylase 1 (Homo sapiens, UniProt Q13547); assay: Inhibition of full length human C-terminal His-tagged/C-terminal Flag-tagged HDAC1 using fluorogenic acetylated peptide as substrate incubated for 30 mins by fluorescence plate reader assay
Sequence of Histone deacetylase 1 (Q13547 whole entry): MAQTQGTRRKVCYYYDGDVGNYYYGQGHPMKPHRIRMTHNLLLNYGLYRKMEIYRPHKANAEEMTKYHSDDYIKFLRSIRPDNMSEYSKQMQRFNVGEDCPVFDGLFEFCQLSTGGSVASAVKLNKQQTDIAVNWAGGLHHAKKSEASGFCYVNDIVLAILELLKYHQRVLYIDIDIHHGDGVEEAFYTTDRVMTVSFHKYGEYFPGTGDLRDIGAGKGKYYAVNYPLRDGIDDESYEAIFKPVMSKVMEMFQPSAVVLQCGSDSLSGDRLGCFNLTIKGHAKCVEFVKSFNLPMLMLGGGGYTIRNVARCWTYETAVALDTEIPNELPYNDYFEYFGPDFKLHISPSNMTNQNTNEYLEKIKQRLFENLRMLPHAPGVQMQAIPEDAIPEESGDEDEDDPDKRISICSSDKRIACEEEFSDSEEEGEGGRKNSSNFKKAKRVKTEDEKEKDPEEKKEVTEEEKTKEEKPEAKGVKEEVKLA

[2] = target: T1, Histone-lysine N-methyltransferase EHMT2 (Homo sapiens, UniProt Q96KQ7); assay: Inhibition of human G9a enzyme using histone monomethyl-H3K9 peptide as substrate incubated for 1 hr in presence of SAM by TR-FRET assay
T1 sequence (Q96KQ7 whole entry): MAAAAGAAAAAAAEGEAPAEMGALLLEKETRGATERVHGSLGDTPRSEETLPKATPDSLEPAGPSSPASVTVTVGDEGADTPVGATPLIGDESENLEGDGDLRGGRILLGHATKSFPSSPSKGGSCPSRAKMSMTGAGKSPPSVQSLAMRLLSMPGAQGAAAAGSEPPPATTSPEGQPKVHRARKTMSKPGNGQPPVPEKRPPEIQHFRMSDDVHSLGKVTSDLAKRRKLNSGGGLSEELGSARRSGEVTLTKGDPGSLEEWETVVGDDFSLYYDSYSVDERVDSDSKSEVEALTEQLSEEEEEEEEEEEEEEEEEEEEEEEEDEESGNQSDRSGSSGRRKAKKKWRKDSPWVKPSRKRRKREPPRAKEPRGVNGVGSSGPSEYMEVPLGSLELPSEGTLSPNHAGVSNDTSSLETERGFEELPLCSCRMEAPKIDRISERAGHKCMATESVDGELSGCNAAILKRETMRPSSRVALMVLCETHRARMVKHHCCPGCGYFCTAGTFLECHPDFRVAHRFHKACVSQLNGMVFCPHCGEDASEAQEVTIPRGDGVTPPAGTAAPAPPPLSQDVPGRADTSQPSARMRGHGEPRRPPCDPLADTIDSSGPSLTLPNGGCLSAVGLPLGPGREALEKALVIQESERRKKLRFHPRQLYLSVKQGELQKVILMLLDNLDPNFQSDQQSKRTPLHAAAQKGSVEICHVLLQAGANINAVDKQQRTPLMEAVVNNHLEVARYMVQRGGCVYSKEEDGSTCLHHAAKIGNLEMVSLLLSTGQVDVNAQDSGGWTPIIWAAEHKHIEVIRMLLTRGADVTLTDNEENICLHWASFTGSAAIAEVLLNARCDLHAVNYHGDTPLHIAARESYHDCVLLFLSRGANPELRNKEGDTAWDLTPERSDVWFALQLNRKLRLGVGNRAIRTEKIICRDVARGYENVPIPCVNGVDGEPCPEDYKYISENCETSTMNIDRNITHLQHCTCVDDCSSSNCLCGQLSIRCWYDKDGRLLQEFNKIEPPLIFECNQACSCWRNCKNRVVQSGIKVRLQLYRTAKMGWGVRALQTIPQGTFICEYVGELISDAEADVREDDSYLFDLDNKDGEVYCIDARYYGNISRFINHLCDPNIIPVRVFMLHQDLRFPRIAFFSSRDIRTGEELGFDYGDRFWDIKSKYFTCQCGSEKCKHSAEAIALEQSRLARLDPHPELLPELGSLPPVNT

[3] = target: T2, Protein deacetylase HDAC6 (Homo sapiens, UniProt Q9UBN7); assay: Inhibition of full length human N-terminal GST-tagged HDAC6 using fluorogenic acetylated peptide as substrate incubated for 30 mins by fluorescence plate reader assay
T2 sequence (Q9UBN7 whole entry): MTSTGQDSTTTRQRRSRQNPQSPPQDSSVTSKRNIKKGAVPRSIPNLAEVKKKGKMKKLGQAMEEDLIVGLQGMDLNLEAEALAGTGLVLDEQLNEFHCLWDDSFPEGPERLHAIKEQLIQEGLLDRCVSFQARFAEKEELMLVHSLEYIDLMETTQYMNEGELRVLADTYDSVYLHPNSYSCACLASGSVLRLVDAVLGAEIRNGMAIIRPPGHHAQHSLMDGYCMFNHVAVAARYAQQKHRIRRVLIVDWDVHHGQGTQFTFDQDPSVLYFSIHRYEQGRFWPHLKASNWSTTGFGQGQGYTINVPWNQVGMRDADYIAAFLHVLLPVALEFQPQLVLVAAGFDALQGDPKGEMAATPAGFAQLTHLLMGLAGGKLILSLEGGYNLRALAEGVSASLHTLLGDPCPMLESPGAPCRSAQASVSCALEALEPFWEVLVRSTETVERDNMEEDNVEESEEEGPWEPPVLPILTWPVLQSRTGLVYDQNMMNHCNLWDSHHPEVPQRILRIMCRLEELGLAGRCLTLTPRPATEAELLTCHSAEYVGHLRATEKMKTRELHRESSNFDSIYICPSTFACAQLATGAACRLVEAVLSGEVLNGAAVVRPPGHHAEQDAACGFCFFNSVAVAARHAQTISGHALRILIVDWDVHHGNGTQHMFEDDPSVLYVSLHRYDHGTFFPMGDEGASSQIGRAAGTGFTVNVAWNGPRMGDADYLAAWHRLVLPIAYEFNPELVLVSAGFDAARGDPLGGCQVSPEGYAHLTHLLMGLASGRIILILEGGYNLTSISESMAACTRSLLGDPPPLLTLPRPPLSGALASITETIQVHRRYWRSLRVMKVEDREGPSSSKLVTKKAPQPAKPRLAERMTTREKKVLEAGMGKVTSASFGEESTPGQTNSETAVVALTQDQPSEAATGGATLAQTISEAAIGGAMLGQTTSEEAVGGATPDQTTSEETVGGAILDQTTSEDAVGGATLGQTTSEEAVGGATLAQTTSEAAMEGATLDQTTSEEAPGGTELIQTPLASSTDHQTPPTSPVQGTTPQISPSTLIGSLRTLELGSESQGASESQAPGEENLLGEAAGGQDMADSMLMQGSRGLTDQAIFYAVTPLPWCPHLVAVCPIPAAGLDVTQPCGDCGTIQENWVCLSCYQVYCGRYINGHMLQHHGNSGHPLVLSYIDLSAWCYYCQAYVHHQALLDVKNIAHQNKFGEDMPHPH

[4] = target: DNA (cytosine-5)-methyltransferase 1 (Homo sapiens, UniProt P26358); assay: Inhibition of human DNMT1 enzyme using polydeoxy-inosine polydeoxy-cytosine DNA as substrate incubated for 15 mins in presence of SAM by TR-FRET assay
Sequence of DNA (cytosine-5)-methyltransferase 1 (P26358 whole entry): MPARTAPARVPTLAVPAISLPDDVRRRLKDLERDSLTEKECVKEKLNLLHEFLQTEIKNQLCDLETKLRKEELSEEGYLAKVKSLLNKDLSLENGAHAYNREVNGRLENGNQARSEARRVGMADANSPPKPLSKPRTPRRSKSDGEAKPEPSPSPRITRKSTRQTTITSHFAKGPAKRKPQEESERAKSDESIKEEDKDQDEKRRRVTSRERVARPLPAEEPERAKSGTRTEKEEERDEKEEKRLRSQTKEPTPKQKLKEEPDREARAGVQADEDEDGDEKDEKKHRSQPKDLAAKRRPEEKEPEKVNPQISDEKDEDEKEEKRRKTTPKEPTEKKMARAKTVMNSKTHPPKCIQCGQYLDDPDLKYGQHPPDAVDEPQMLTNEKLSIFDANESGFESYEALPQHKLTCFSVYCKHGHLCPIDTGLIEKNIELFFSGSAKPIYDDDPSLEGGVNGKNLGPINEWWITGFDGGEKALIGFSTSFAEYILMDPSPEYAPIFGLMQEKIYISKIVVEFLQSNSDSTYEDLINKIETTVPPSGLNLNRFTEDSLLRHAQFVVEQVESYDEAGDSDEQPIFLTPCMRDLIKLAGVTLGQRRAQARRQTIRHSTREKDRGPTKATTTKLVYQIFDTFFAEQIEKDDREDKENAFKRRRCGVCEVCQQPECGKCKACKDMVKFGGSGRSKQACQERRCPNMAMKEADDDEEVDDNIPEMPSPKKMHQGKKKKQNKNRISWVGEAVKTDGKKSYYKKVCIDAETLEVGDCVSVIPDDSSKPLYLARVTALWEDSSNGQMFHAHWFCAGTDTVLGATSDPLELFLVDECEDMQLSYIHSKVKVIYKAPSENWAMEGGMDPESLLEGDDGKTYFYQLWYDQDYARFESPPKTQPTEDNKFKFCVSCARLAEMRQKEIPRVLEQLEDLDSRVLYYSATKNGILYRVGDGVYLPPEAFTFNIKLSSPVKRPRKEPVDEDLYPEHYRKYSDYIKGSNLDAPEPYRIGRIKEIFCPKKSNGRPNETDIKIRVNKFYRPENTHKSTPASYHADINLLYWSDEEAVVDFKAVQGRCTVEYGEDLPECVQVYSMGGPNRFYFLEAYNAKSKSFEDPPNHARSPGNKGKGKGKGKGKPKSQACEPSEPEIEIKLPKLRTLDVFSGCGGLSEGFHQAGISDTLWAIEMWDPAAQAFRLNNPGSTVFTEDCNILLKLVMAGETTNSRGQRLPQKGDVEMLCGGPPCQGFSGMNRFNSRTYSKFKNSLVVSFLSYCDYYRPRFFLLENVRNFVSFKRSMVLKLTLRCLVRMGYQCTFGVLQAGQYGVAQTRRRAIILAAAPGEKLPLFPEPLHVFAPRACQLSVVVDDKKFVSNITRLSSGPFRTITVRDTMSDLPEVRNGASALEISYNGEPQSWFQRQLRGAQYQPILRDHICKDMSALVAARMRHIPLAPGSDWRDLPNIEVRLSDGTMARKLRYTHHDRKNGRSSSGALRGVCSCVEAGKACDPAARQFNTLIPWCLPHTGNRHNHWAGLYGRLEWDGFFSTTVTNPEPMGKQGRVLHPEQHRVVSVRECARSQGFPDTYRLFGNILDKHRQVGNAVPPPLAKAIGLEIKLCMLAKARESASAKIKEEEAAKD

[5] = time hrs <=72, read-out: pGI50 (converted)

SMILES | IC50 (Histone deacetylase 1) [µM] | IC50 [2] [µM] | IC50 [3] [µM] | IC50 [4] [µM] | LC50 (THLE-2) [µM] | pLC50 (THLE-2) | GI50 (MM1.S; time hrs <=72, read-out: GI50) [µM] | GI50 (MM1.S; [5]) [µM] | Papp at 18 h [1] [×10⁻⁶ cm/s]
COc1cc2nc(-c3ccc(C)o3)cc(NCC3CCN(Cc4ccc(C(=O)NO)s4)CC3)c2cc1OC | 0.303 | > 10 | 0.066 | 0.323 | 2.227 | 5.65 | 1.94 | 1.95 | 0.401
COc1cc2nc(C)cc(NCC3CCN(c4ncc(C(=O)NO)cn4)CC3)c2cc1OC | 0.003 | 0.0072 | 0.253 | > 10 |  |  |  |  | 
COc1cc2nc(-c3ccccc3)cc(NCC3CCN(c4ncc(C(=O)NO)cn4)CC3)c2cc1OC | 0.003 | > 10 | 0.23 | > 10 |  |  |  |  | 
COc1cc2nc(-c3ccc(C)o3)cc(NCc3ccc(C(=O)NO)cn3)c2cc1OC | 0.087 | > 10 | 0.204 | > 10 |  |  |  |  | 
COc1cc2nc(-c3ccc(C)s3)cc(NCC3CCN(c4ncc(C(=O)NO)cn4)CC3)c2cc1OC | 0.017 | > 10 | 1.26 | > 10 |  |  |  |  | 
Cc1[nH]c2ccccc2c1CCNCc1ccc(/C=C/C(=O)NO)cc1 [PANOBINOSTAT] |  |  |  |  | 0.022 | 7.66 | 0.0089 | 0.00891 | 1.42
COc1cc2c(NCC3CCN(c4ncc(C(=O)NO)cn4)CC3)cc(C)nc2cc1OCCCN1CCCC1 | 0.007 | 0.004 | 0.35 | 0.555 | > 100 | < 4 | > 10 | > 10 | 
COc1cc2c(NCC3CCN(Cc4ccc(C(=O)NO)cc4)CC3)cc(-c3ccc(C)o3)nc2cc1OCCCN1CCCC1 | 0.524 | 0.046 | 0.053 | 0.167 | 3.89 | 5.41 | 3.57 | 3.55 | 
O=C(CCCCCCC(=O)Nc1ccccc1)NO [VORINOSTAT] |  | > 10 |  | > 10 |  |  |  |  | 
COc1cc2nc(-c3cc(C)oc3C)cc(NCC3CCN(c4ncc(C(=O)NO)cn4)CC3)c2cc1OC | 0.005 | > 10 | 0.126 | > 10 |  |  |  |  | 
COc1cc2c(NC3CCN(Cc4ccc(C(=O)NO)cc4)CC3)cc(-c3ccc(C)o3)nc2cc1OCCCN1CCCC1 | 0.147 | 0.047 | 0.039 | 0.318 | 22.05 | 4.66 | 4.21 | 4.17 | 

More lines, main results first:

IC50 (Histone deacetylase 1) [µM] | IC50 [2] [µM] | IC50 [3] [µM] | IC50 [4] [µM] | SMILES | LC50 (THLE-2) [µM] | pLC50 (THLE-2) | GI50 (MM1.S; time hrs <=72, read-out: GI50) [µM] | GI50 (MM1.S; [5]) [µM] | Papp at 18 h [1] [×10⁻⁶ cm/s]
0.396 | > 10 | 2.89 | 2.66 | COc1cc2nc(-c3ccc(C)o3)cc(N[C@H]3CC[C@@H](C(=O)NO)CC3)c2cc1OC |  |  |  |  | 
> 20 | 0.038 | > 20 | 0.566 | COc1cc2c(NCC3CCN(C4CCC(C(=O)NO)CC4)CC3)cc(-c3ccc(C)o3)nc2cc1OCCCN1CCCC1 (configuration not stated) |  |  |  |  | 
3.32 | 1.65 | 9.62 | 2.27 | COc1cc2c(NCc3ccc([C@H]4CC[C@H](C(=O)NO)CC4)cc3)cc(-c3ccc(C)o3)nc2cc1OCCCN1CCCC1 |  |  |  |  | 
> 4 | > 10 | > 20 | 4.18 | COc1cc2nc(-c3ccc(C)o3)cc(N[C@H]3CC[C@H](C(=O)NO)CC3)c2cc1OC |  |  |  |  | 
0.034 | 3.1 | 0.122 | 2.76 | COc1cc2c(NCC3CCC(c4ccc(C(=O)NO)cc4)CC3)cc(-c3ccc(C)o3)nc2cc1OCCCN1CCCC1 (configuration not stated) |  |  |  |  | 
0.115 | 1.92 | 0.351 | 1.43 | COc1cc2c(NCc3ccc([C@H]4CC[C@@H](C(=O)NO)CC4)cc3)cc(-c3ccc(C)o3)nc2cc1OCCCN1CCCC1 |  |  |  |  | 
0.003 | > 10 | 0.234 | > 10 | COc1cc2nc(N3CCCCC3)cc(NCC3CCN(c4ncc(C(=O)NO)cn4)CC3)c2cc1OC |  |  |  |  | 
0.144 | > 10 | 0.465 | 8.41 | COc1cc2nc(-c3ccc(C)o3)cc(NCC3CCN(c4ccc(C(=O)NO)cn4)CC3)c2cc1OC |  |  |  |  | 
